Screens (PubChem BioAssay)
HTR2A ag: agonists of mouse serotonin 5-HT2A receptor (HTR2A); AID 624169; P35363; activation, % at 7.6 µM; CHO-K1 mHTR2A beta-arrestin complementation, luminescence; percent of 30 µM serotonin response; 0.66% of 360,000 active;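 active means activation above a run cutoff, the mean activation of all tested compounds plus 3 SD, cut at about 14% in these data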;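 further: 0% = plate median of compound wells and 100% = 30 µM serotonin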
NTR1 agonist: NTR1 (human) agonism. P30989. NTR1-U2OS beta-arrestin-GFP spot imaging, agonist mode. activation, % at 20 µM. 0.17% of 330,000 active;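 active means activation at or above 40% of the spot to cytoplasm intensity ratio, with at least 20 cells analyzed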;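 further: 0% = DMSO without peptide and 100% = 100 nM NTR1 peptide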
APJ antagonist: APJ receptor antagonism; P35414; CHO-K1 APJ beta-arrestin complementation, luminescence; inhibition, % at 20 µM; 0.32% of 330,000 active; AID 2521;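 active means inhibition above about 40% at 20 µM, limit read from the data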;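 further: cells challenged with 10 nM apelin-13 agonist together with compound; plate controls were apelin-13 plus DMSO wells for no effect and DMSO wells lacking apelin-13 for full effect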
CCR6 antagonist: antagonists of human CCR6 receptor | P51684 | CHO-K1 CCR6 PathHunter beta-arrestin, luminescence, CCL20-stimulated | inhibition, % at 20 µM | 0.49% of 340,000 active;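 active means compounds whose inhibition of the agonist-driven luminescence signal at 20 µM reaches about 50%, limit read from the data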;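 further: cells stimulated with CCL20 at 14 nM final; plate controls were DMSO with CCL20 for no effect and DMSO without agonist for full effect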
APJ agonist: agonists of human APJ apelin receptor. P35414. CHO-K1 APJ PathHunter beta-arrestin, luminescence; 0% DMSO wells, 100% apelin. activation, % at 20 µM. 0.11% of 330,000 active. AID 2520;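 active means activation more than six SD over the plate average, tested at 20 µM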;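 further: 0% = DMSO alone and 100% = apelin-13 at 10 nM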
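Test system: CHO-K1 APJ beta-arrestin complementation cell line | Compound: Single test compound dose, 20 µM final, 1% DMSO | Incubation: Compound 90 min 25 °C, reagent 1 h | Measured by: beta-gal luminescence | Read-out basis: APJ–arrestin association signal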
CXCR6 block: blocks human CXCR6 beta-arrestin recruitment; 0.36% of 360,000 active; CHO-K1 PathHunter CXCR6 beta-arrestin, luminescence; inhibition, % at 20 µM; in the data active means inhibition above about 34%, passing the limit was not always enough;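 further: antagonist mode with CXCL16 agonist at 10 nM final; 0% = 10 nM CXCL16 with DMSO and 100% = unstimulated wells without agonist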
OPRM1 ag: OPRM1 agonism in mouse HTR2A counterscreen | 5.3% of 2,300 active | shares compounds with HTR2A ag | U2OS OPRM1 beta-arrestin PathHunter, luminescence; DMSO 0%, DAMGO 9.3 µM 100% | activation, % at 9.3 µM | AID 624380;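 active means mean activation above the mean of DMSO-only wells plus 3 SD, cut at about 0.5% in these data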
Target sequence (P35372 whole entry, looked up): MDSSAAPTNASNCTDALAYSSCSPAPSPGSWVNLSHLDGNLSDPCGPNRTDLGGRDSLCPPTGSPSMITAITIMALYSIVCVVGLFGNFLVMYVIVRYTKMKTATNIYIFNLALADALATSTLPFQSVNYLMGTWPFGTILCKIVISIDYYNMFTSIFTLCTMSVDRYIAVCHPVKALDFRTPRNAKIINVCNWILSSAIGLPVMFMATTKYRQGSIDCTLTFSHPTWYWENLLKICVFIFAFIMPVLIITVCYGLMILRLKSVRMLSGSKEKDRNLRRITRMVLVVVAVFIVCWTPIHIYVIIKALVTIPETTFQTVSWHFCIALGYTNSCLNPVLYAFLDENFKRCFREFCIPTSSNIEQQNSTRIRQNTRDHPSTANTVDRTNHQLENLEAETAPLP
m5-HT2A ag conf: confirmation of mouse HTR2A serotonin receptor agonists. shares compounds with HTR2A ag. CHO-K1 PathHunter beta-arrestin recruitment, luminescence; DMSO 0%, 30 µM serotonin 100%. activation, % at 7.6 µM. 19% of 2,300 active;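 active means mean activation across triplicates above the hit threshold derived in the original primary screen, cut at about 15% in these data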
* hit, by the source's call. Most compounds without a hit are left out; they make up all but 1.5% or so of the library.

How did COc1ccc(N2CCN(C(CNC(=O)CC(C)(C)C)c3ccc4c(c3)OCO4)CC2)cc1 (centres undefined) do in these assays?
HTR2A ag: -7; NTR1 agonist: 0; APJ antagonist: 26; CCR6 antagonist: 4; APJ agonist: -6; CXCR6 block: 7

What do the screens show for `C[C@H](O)c1[nH]c2cc(F)ccc2c1[C@H](C)O`?
HTR2A ag: 20*; NTR1 agonist: -3; APJ antagonist: -29; CCR6 antagonist: 11; APJ agonist: 0; CXCR6 block: -4; OPRM1 ag: 0; m5-HT2A ag conf: -5

Results for O=C(N/N=C/c1c[nH]c2ccccc12)c1cccc([N+](=O)[O-])c1 ?
HTR2A ag: -1; NTR1 agonist: 3; APJ antagonist: -14; CCR6 antagonist: 13; APJ agonist: 0; CXCR6 block: -3

How did O=C(O)C(Cc1ccccc1)N1C(=O)/C(=C/c2ccccc2)SC1=S (centres undefined) do in these assays?
HTR2A ag: 4; NTR1 agonist: 1; APJ antagonist: 13; CCR6 antagonist: 7; APJ agonist: -2; CXCR6 block: 9

How did CCOc1c(OC(C)=O)ccc(/C=C/c2ccc3cccc(OC(C)=O)c3n2)c1[N+](=O)[O-] do in these assays?
HTR2A ag: -1; NTR1 agonist: 18; APJ antagonist: -13; CCR6 antagonist: 10; APJ agonist: -3; CXCR6 block: -1

How did COc1ccc(C2/C(=C(\O)c3ccc4c(c3)OCCO4)C(=O)C(=O)N2Cc2cccnc2)cc1OC (centres undefined) do in these assays?
HTR2A ag: 20*; NTR1 agonist: 0; APJ antagonist: 21; CCR6 antagonist: 2; APJ agonist: -1; CXCR6 block: 7; OPRM1 ag: -1; m5-HT2A ag conf: 0

How did C=CCN(C(=O)c1csnn1)C(C(=O)NCc1ccc(F)cc1)c1ccccc1 (centres undefined) do in these assays?
HTR2A ag: -2; NTR1 agonist: -2; APJ antagonist: 17; CCR6 antagonist: 19; APJ agonist: -1; CXCR6 block: -1

How did CCOC(=O)c1c(O)c2c(n(Cc3ccco3)c1=O)CCCC2 do in these assays?
HTR2A ag: 15*; NTR1 agonist: 1; APJ antagonist: -24; CCR6 antagonist: -9; APJ agonist: 2; CXCR6 block: -3; OPRM1 ag: 0; m5-HT2A ag conf: 6

How did Cc1cc[n+](CC(=O)N2CCCc3ccccc32)cc1 do in these assays?
HTR2A ag: 2; NTR1 agonist: 0; APJ antagonist: 17; CCR6 antagonist: -10; APJ agonist: -3; CXCR6 block: 2

Results for Cn1c2c(c3ccccc31)CCN(CCCCN1CCN(c3ccccc3)CC1)C2=O ?
HTR2A ag: 21*; CCR6 antagonist: 4; CXCR6 block: -3; OPRM1 ag: 0; m5-HT2A ag conf: 40*

What do the screens show for `CCOC(=O)[C@]12CCCC=C1N(Cc1cccc3ccccc13)C(=O)[C@H](CC(=O)N1CCC(c3ccccc3)CC1)C2`?
HTR2A ag: 17*; CXCR6 block: 8; OPRM1 ag: -1; m5-HT2A ag conf: -2

What do the screens show for `COc1ccc(-c2c(C(=O)c3ccccc3)[nH]c(N)c2C(=O)NC2CC2)cc1OC`?
HTR2A ag: 6; CXCR6 block: -3

What do the screens show for `O=C(O)c1ccc(-c2nc(-c3ccccc3Cl)cs2)cc1`?
HTR2A ag: -1; NTR1 agonist: -1; APJ antagonist: -1; CCR6 antagonist: 9; APJ agonist: -1; CXCR6 block: -2

Results for CC(C)N(C(=O)CSc1ccc(S(=O)(=O)N2CCCCC2)cn1)C(C)C ?
HTR2A ag: 0; NTR1 agonist: 2; APJ antagonist: -15; CCR6 antagonist: 5; APJ agonist: 1; CXCR6 block: -1

Results for O=C(CCS(=O)(=O)c1ccc(Cl)cc1)OCC(=O)N1CCCCC1 ?
HTR2A ag: 16*; NTR1 agonist: 0; APJ antagonist: 4; CCR6 antagonist: -1; APJ agonist: -2; CXCR6 block: 3; OPRM1 ag: -1; m5-HT2A ag conf: -2

What do the screens show for `C=CCOc1ccc(/C=N/NC(=O)c2c(C)nc3ccc(Cl)cn23)cc1`?
HTR2A ag: -8; NTR1 agonist: -1; APJ antagonist: 3; CCR6 antagonist: 3; APJ agonist: 1; CXCR6 block: 2

How did CN(C)c1ccc(O)c2c1CC1CC3[C@@H](N(C)C)C(=O)C(C(N)=O)C(=O)[C@]3(O)C(=O)C1C2=O (some centres undefined) do in these assays?
HTR2A ag: 67*; NTR1 agonist: -2; APJ antagonist: 2; CCR6 antagonist: 10; APJ agonist: 0; CXCR6 block: -17; OPRM1 ag: 0; m5-HT2A ag conf: 153*

What do the screens show for `Cn1ncc(Br)c1NC(=O)Nc1ccccc1`?
HTR2A ag: 14*; NTR1 agonist: 0; APJ antagonist: -18; CCR6 antagonist: -11; APJ agonist: 0; CXCR6 block: -10; OPRM1 ag: 1.0*; m5-HT2A ag conf: 8

What do the screens show for `FC(F)(F)c1cccc(NC(=S)Nc2ccc(Cl)c(Cl)c2)c1`?
HTR2A ag: -2; NTR1 agonist: 8; APJ antagonist: -7; CCR6 antagonist: 10; APJ agonist: -1; CXCR6 block: -9

How did CC(C)(C)C1CCC(OCC(O)CN2CCN(Cc3ccccc3)CC2)CC1 (centres undefined) do in these assays?
HTR2A ag: -6; NTR1 agonist: 1; APJ antagonist: 11; CCR6 antagonist: 16; APJ agonist: -3; CXCR6 block: 10

Results for Cc1nn(CC2CC2)c(=O)n1-c1cccc(Cl)c1 ?
HTR2A ag: 20*; NTR1 agonist: -2; APJ antagonist: -8; CCR6 antagonist: -1; APJ agonist: 0; CXCR6 block: 10; OPRM1 ag: 0; m5-HT2A ag conf: -3

How did OC(COc1ccc(OCC(O)CN2CCCCC2)cc1)CN1CCCCC1 (centres undefined) do in these assays?
HTR2A ag: 17*; NTR1 agonist: 0; APJ antagonist: 0; CCR6 antagonist: 1; APJ agonist: 1; CXCR6 block: -13; OPRM1 ag: -1; m5-HT2A ag conf: -4

How did c1ccc(COc2ccc(Nc3ncnc4nc[nH]c34)cc2)cc1 do in these assays?
HTR2A ag: 17*; NTR1 agonist: 1; APJ antagonist: -2; CCR6 antagonist: -8; APJ agonist: 0; CXCR6 block: -15; OPRM1 ag: -1; m5-HT2A ag conf: -7
